Source: ChEMBL document CHEMBL3627612, “Hirsutinolide Series Inhibit Stat3 Activity, Alter GCN1, MAP1B, Hsp105, G6PD, Vimentin, TrxR1, and Importin α-2 Expression, and Induce Antitumor Effects against Human Glioma” (J Med Chem, 2015)
Calls of active or inactive are those of the source. The rule behind the calls is not given here.

What was measured:
[1] = molecular target: T1, Signal transducer and activator of transcription 3 (Homo sapiens, UniProt P40763); assay: Inhibition of Stat3 activity in human glioma (G22) patient-derived mouse xenograft cells assessed as phosphorylated Stat3 level at 5 uM after 3 hrs by immunoblot analysis
Procedure, shortened: (§1)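 Cultured G22 glioma patient-derived mouse xenograft cells (DMEM, 5–10% heat-inactivated FBS) treated with 5 μM compound for 0–24 h. Whole-cell lysates immunoblotted for pStat3, Stat3, GAPDH.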

[2] = test system: MDA-MB-231; assay: Antiproliferative activity against human MDA-MB-231 cells for 72 hrs by cyquant assay; assay type: functional, cell-based; settings: MDA-MB-231, 72 h
Procedure, shortened: (§2)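 CyQuant proliferation assay after 72 h compound exposure of cultured cells; relative viability normalized to DMSO-treated control; IC50 values derived. Glioma lines grown in RPMI or DMEM with 10% FBS and 1% nonessential amino acids.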

[3] = Antiproliferative activity against human Glioma (G12) patient derived xenograft cells at 5 uM after 72 hrs by cyquant assay; assay type: functional, Glioma cell
[4] = molecular target: Signal transducer and activator of transcription 3 (Mus musculus) (UniProt P42227); assay: Inhibition of Stat3 dimer DNA binding activity in EGF-stimulated mouse NIH3T3 nuclear extract expressing human EGFR assessed as residual activity at 5 uM preincubated for 30 mins followed by addition of radiolabeled probe hSIE for 30 mins by EMSA
[5] = molecular target: T1, Signal transducer and activator of transcription 3; assay: Binding affinity to Stat3 (unknown origin) by NMR analysis
[6] = molecular target: T1, Signal transducer and activator of transcription 3; assay: Inhibition of Stat3 activity in human glioma (G22) patient-derived mouse xenograft cells assessed as phosphorylated Stat3 level at 5 uM after 24 hrs by immunoblot analysis; procedure, shortened: as §1
[7] = Antiproliferative activity against human Glioma (G22) patient derived xenograft cells at 5 uM after 72 hrs by cyquant assay; assay type: functional, Glioma cell
[8] = test system: U-251; assay: Effect on SOCS3 expression in human U251MG cells at 5 uM after 0.5 to 24 hrs by immunoblot analysis; assay type: functional, cell-based
Procedure, shortened: (§3)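 U251MG cells treated with 5 μM compound for 0–24 h; whole-cell lysates of equal total protein immunoblotted. Controls were 0.025% DMSO-treated cells. Representative of 2–4 independent determinations.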

[9] = molecular target: T1, Signal transducer and activator of transcription 3; assay: Inhibition of orthovandate-induced Stat3 phosphorylation in human U251MG cells at 5 uM for 3 hrs by immunoblot analysis in presence of 10 to 300 uM orthovandate; assay type: cell-based; settings: U-251
Procedure, shortened: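 U251MG cells treated with 5 μM compound for 3 h without or with 10–300 μM Na3VO4. Whole-cell lysates of equal total protein immunoblotted for pStat3 and Stat3. Controls were 0.025% DMSO. Representative of 2–4 determinations.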

[10] = Antiproliferative activity against human SF295 cells for 72 hrs by cyquant assay; assay type: functional, cell-based; settings: SF-295, 72 h; procedure, shortened: as §2
[11] = test system: U-251; assay: Anticlonogenic activity against human U251MG cells for 72 hrs measured after 2 weeks by crystal-violet staining based assay; assay type: functional, cell-based
Procedure, shortened: (§4)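 Single-cell seeding at 250 cells per well; cells treated once the next day for 72 h with 0–5 μM compound, then grown until large colonies were visible (NIH3T3 1 week, MDA-MB-231 and U251MG 2 weeks, MCF-7 4 weeks). Colonies stained with crystal violet for 4 h, imaged and counted.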

[12] = Antiproliferative activity against human U251MG cells at 5 uM for 72 hrs by cyquant assay; assay type: functional; settings: U-251, 72 h; procedure, shortened: as §2
[13] = molecular target: Mitogen-activated protein kinase; ERK1/ERK2 (Homo sapiens) (UniProt P27361+P28482); assay: Modulation of Erk1/2 phosphorylation in human U251MG cells at 5 uM after 0.5 to 24 hrs by immunoblot analysis; assay type: cell-based; settings: U-251
Procedure, shortened: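 U251MG glioma cells (RPMI or DMEM, 10% FBS, 1% nonessential amino acids) treated with 5 μM compound for 0–24 h; 0.025% DMSO control. Whole-cell lysates of equal total protein immunoblotted for pErk1/2, Erk1/2, pJAK2 and JAK2 with β-actin or GAPDH loading controls. Representative of 2–4 independent determinations.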

[14] = molecular target: Signal transducer and activator of transcription 3 (Mus musculus) (UniProt P42227); assay: Inhibition of EGF-induced Stat3 phosphorylation in mouse NIH3T3 cells expressing human EGFR at 5 uM preincubated for 3 hrs followed by stimulation with 1 ug/ml EGF for 12 mins by immunoblot analysis; assay type: cell-based
Procedure, shortened: (§5)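 NIH3T3/hEGFR fibroblasts pretreated with or without 5 μM compound for 3 h, then stimulated with 1 μg/ml EGF for 12 min. Whole-cell lysates of equal total protein immunoblotted for phospho and total Stat3, Stat1, Stat5, Erk1/2. Controls were 0.025% DMSO-treated cells. Representative of 2–4 independent determinations.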

[15] = Antiproliferative activity against human U373MG cells for 72 hrs by cyquant assay; assay type: functional, cell-based, U-373MG ATCC; settings: U373 MG; procedure, shortened: as §2
[16] = Antiproliferative activity against human Glioma (G10) patient derived xenograft cells at 5 uM after 72 hrs by cyquant assay; assay type: functional, Glioma cell
[17] = Cytotoxicity against mouse NIH/3T3 cells assessed as colony survival at 1 to 5 uM for 72 hrs measured after 1 week by crystal-violet staining based assay; assay type: cell-based; settings: nih3t3, 5 µM; procedure, shortened: as §4
[18] = test system: SF-295; assay: Anticlonogenic activity against human SF295 cells for 72 hrs by crystal-violet staining based assay; assay type: functional, cell-based
[19] = molecular target: T1, Signal transducer and activator of transcription 3; assay: Inhibition of Stat3 dimer DNA binding activity in human U251MG cells nuclear extract after 1.5 hrs by EMSA using radiolabeled probe hSIE
[20] = Cytotoxicity against mouse NIH/3T3 cells at 5uM after 72 hrs by cyquant cells; assay type: cell-based; settings: nih3t3, 72 h; procedure, shortened: as §2
[21] = molecular target: Mitogen-activated protein kinase 1 and 3 (ERK2 and ERK1) (Mus musculus) (UniProt P63085+Q63844); assay: Modulation of EGF-induced Erk1/2 phosphorylation in mouse NIH3T3 cells expressing human EGFR at 5 uM preincubated for 3 hrs followed by stimulation with 1 ug/ml EGF for 12 mins by immunoblot analysis; assay type: cell-based; procedure, shortened: as §5
[22] = test system: Glioma cell; assay: Effect on cell morphology in human Glioma (G22) patient derived xenograft cells assessed as cell disaggregation of spheroids at 5 uM for 24 hrs measured after 48 to 96 hrs by inverted fluorescence microscope analysis in presence of matrigel; assay type: functional
Procedure, shortened: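 G22 patient-derived xenograft glioma cells seeded at 1,000 cells/well in ultra-low-binding round-bottom wells, grown 48 h into 3D spheroids, then treated once with 5 μM compound or DMSO; matrigel added after 24 h. Spheroids imaged at 5× magnification on an inverted fluorescence microscope every 24 h for up to 120 h.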

[23] = molecular target: T1, Signal transducer and activator of transcription 3; assay: Inhibition of Stat3 dimer DNA binding activity in human U251MG cells nuclear extract at 5 uM after 0.5 to 24 hrs by EMSA using radiolabeled probe hSIE; assay type: cell-based; settings: U-251
Procedure, shortened: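 Sub-confluent U251MG or U373MG cells treated with compound (5 μM for 0–24 h, or 0–5 μM for 1.5 h). Stat3:DNA bands scanned, quantified and plotted against concentration to derive IC50. Controls were 0.025% DMSO.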

[24] = molecular target: RAC-alpha serine/threonine-protein kinase (Homo sapiens) (UniProt P31749); assay: Modulation of Akt phosphorylation in human U251MG cells at 5 uM after 0.5 to 24 hrs by immunoblot analysis; assay type: cell-based; settings: U-251; procedure, shortened: as §3
RAC-alpha serine/threonine-protein kinase (Homo sapiens), sequence (P31749 whole entry): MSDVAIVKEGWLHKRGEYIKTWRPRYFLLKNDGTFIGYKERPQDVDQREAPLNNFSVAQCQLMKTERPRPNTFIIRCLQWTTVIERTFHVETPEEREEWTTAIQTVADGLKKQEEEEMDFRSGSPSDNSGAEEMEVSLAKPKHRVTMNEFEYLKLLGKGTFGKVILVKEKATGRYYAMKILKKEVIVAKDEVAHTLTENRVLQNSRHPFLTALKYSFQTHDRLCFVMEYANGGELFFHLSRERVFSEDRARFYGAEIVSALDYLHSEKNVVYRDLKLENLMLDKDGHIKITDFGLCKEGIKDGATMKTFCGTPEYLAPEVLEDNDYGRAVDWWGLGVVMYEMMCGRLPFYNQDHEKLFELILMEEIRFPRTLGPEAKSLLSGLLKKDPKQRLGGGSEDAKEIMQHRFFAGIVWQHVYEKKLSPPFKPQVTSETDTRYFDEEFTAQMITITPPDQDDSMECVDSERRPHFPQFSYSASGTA

Mitogen-activated protein kinase; ERK1/ERK2 (Homo sapiens), sequence (P27361 whole entry, looked up): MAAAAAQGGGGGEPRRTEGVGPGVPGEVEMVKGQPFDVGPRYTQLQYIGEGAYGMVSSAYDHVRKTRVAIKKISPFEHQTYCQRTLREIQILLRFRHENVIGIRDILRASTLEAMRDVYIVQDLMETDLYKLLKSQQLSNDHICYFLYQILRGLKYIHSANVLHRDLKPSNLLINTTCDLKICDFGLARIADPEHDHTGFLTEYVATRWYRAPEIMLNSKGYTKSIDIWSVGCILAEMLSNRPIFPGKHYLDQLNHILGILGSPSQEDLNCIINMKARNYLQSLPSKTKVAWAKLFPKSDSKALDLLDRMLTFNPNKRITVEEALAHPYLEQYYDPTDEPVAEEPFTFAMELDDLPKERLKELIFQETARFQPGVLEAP
Mitogen-activated protein kinase; ERK1/ERK2 (Homo sapiens), sequence (P28482 whole entry, looked up): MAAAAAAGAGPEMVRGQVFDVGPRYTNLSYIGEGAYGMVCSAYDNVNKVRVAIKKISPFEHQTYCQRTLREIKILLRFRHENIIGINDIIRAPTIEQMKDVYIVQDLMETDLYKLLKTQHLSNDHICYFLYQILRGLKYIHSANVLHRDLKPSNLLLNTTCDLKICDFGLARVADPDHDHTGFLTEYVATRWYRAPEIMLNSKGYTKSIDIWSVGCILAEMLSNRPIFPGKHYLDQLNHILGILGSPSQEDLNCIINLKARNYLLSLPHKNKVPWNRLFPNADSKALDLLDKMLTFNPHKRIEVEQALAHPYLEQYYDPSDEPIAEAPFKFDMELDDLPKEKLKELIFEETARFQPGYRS
Mitogen-activated protein kinase 1 and 3 (ERK2 and ERK1) (Mus musculus), sequence (P63085 whole entry, looked up): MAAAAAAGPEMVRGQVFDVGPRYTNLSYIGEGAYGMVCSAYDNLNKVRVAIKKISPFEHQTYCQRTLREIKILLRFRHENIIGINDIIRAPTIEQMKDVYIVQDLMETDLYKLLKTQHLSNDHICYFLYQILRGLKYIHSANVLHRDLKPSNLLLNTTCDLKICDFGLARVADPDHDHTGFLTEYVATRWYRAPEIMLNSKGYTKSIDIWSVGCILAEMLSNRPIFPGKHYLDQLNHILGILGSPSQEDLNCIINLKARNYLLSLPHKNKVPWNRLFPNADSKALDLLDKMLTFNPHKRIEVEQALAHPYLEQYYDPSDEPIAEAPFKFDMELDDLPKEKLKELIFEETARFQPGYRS
Mitogen-activated protein kinase 1 and 3 (ERK2 and ERK1) (Mus musculus), sequence (Q63844 whole entry, looked up): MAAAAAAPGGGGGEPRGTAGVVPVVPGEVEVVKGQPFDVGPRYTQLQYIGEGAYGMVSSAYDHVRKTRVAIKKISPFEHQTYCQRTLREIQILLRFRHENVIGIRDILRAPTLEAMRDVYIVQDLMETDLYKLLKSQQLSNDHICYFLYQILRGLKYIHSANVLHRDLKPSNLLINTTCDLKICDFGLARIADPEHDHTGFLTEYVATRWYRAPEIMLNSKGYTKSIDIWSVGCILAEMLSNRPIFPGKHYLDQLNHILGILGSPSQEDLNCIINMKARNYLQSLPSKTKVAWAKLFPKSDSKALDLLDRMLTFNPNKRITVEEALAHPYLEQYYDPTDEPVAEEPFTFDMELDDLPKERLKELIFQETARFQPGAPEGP
T1 sequence (P40763 whole entry): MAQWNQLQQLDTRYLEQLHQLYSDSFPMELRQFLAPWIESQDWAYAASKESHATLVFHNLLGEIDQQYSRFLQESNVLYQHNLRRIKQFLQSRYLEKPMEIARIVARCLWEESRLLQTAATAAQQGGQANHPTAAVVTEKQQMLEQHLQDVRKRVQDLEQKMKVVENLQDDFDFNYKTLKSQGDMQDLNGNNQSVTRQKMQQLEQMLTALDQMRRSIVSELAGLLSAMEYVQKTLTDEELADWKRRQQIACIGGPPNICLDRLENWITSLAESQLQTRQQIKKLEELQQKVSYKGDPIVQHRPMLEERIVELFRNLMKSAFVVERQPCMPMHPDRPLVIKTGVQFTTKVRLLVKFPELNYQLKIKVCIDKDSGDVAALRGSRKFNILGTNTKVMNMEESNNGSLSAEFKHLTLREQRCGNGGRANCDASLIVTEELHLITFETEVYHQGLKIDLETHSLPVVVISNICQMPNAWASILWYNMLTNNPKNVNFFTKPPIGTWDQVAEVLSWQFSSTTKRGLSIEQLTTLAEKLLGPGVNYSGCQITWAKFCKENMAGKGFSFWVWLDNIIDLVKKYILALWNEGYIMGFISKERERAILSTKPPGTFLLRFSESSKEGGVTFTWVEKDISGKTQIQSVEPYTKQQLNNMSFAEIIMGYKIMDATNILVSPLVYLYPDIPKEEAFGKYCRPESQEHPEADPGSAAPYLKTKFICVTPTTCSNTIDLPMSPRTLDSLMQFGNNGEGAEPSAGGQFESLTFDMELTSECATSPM
Signal transducer and activator of transcription 3 (Mus musculus), sequence (P42227 whole entry): as the sequence (P40763 whole entry) above, with E760D counted along it

| Compound | inhibition [1] | IC50 [2] [µM] | inhibition (INH) [3] [%] | Activity [4] [%] | Activity [5] | inhibition [6] | inhibition (INH) [7] [%] | Activity [8] | inhibition [9] | IC50 [10] [µM] | Activity [11] | inhibition at 5 µM [12] [%] | Activity [13] | inhibition [14] | IC50 [15] [µM] | inhibition (INH) [16] [%] | Activity [17] | Activity [18] | IC50 [19] [µM] | Activity [20] | other results |
| --- | --- | --- | --- | --- | --- | --- | --- | --- | --- | --- | --- | --- | --- | --- | --- | --- | --- | --- | --- | --- | --- |
| C/C=C(\C)C(=O)O[C@H]1C[C@@H](C)[C@]2(OC)CC[C@](C)(/C=C3/OC(=O)C(COC(C)=O)=C31)O2 | Active | 6.6 | 25 | 31 | Dose-dependent effect | inactive | 45 | inactive | Active | 8.2 | Dose-dependent effect | 90 | inactive | Active | 6.6 | 45 | Toxic | Dose-dependent effect | 3.2 | Toxic | inhibition [21]: inactive; Activity [22]: Active; inhibition [23]: Active; Activity [24]: inactive |
| C/C=C(\C)C(=O)O[C@H]1C[C@@H](C)[C@]2(O)CC[C@](C)(/C=C3/OC(=O)C(COC(C)=O)=C31)O2 | Active | 1.8 | 25 | 49 | Dose-dependent effect | inactive | 45 | inactive | Active | 7.5 | Dose-dependent effect | 90 | inactive | Active | 3.5 | 45 | Toxic | Dose-dependent effect | 2.2 | Toxic | inhibition [21]: inactive; Activity [22]: Active; inhibition [23]: Active; Activity [24]: inactive |
| C/C=C(\C)C(=O)OCC1=C2/C(=C\[C@@]3(C)CC[C@](O)(O3)[C@H](C)C[C@@H]2O)OC1=O | Active | 6.5 | 25 | 8 | Dose-dependent effect | inactive | 45 | inactive | Active | 9.6 | Dose-dependent effect | 90 | inactive | Active | 6.5 | 45 | Toxic | Dose-dependent effect | 2.6 | Non-toxic | inhibition [21]: inactive; Activity [22]: Active; inhibition [23]: Active; Activity [24]: inactive |
